Measured values: ChEMBL document CHEMBL1126990, “Design and synthesis of 18F-labeled neurotoxic analogs of MPTP” (J Med Chem, 1993)

Key:
Rattus norvegicus = species: Rattus norvegicus; assay: Maximal rate (Vmax) for oxidation by rat liver MAO (results are means of number of separate experiments, n=4) (*p<0.01); assay type: ADME
In short: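 Rat liver MAO (crude P2 mitochondrial fraction from adult male Wistar rats, in pH 7.4 phosphate buffer) incubated with substrate at 30 μM to 5 mM; colorimetric detection of H2O2 formed. Blanks contained 0.1 mM pargyline. Vmax and Km from linear regression of Lineweaver-Burk plots; means ± SE of n separate experiments; ANOVA with post-hoc Scheffe test.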

Mus musculus [1] = species: Mus musculus; assay: Biodistribution of [18F]-radiolabeled compound in the mouse blood after 15 minutes (average uptake in (%injected dose)/(% body weight); assay type: ADME, organism-based; details: in vivo, 0.25 h
In short: (§1)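 Adult male C57 Black mice (about 20 g), anesthetized with 1 mg sodium pentobarbital ip, given 0.1 mL (~0.05 mCi) tracer via tail vein. Killed by cervical dislocation at set times (5–90 min). Organs sampled, counted, weighed. Injected dose measured against weighed standards, minus residual tail activity. %id/g multiplied by body weight gives normalized uptake. Mean ± SD, N = 3 (N = 2 at 5 min).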

Mus musculus [2] = species: Mus musculus; assay: Biodistribution of [18F]-radiolabeled compound in the mouse heart after 30 minutes (average uptake in (%injected dose)/(% body weight); assay type: ADME, organism-based; details: in vivo, 0.5 h; in short: as §1
Mus musculus [3] = species: Mus musculus; assay: Biodistribution of [18F]-radiolabeled compound in the mouse spleen after 90 minutes (average uptake in (%injected dose)/(% body weight); assay type: ADME, organism-based; details: in vivo, 1.5 h; in short: as §1
Mus musculus [4] = species: Mus musculus; assay: Biodistribution of [18F]-radiolabeled compound in the mouse lung after 5 minutes (average uptake in (%injected dose)/(% body weight); assay type: ADME, organism-based; details: in vivo; in short: as §1
Mus musculus [5] = species: Mus musculus; assay: Biodistribution of [18F]-radiolabeled compound in the mouse lung after 60 minutes (average uptake in (%injected dose)/(% body weight); assay type: ADME, organism-based; details: in vivo, 1 h; in short: as §1
Mus musculus [6] = species: Mus musculus; assay: Biodistribution of [18F]-radiolabeled compound in the mouse muscle after 30 minutes (average uptake in (%injected dose)/(% body weight); assay type: ADME, organism-based, Muscle tissue; details: in vivo, 0.5 h; in short: as §1
Mus musculus [7] = species: Mus musculus; assay: Biodistribution of [18F]-radiolabeled compound in the mouse muscle after 5 minutes (average uptake in (%injected dose)/(% body weight); assay type: ADME, organism-based, Muscle tissue; details: in vivo; in short: as §1
Mus musculus [8] = species: Mus musculus; assay: Biodistribution of [18F]-radiolabeled compound in the mouse intestine after 30 min (average uptake in (%injected dose)/(% body weight); assay type: ADME, organism-based; details: in vivo, 0.5 h; in short: as §1
Mus musculus [9] = species: Mus musculus; assay: Biodistribution of [18F]-radiolabeled compound in the mouse lung after 30 minutes (average uptake in (%injected dose)/(% body weight); assay type: ADME, organism-based; details: in vivo, 0.5 h; in short: as §1
Mus musculus [10] = species: Mus musculus; assay: Biodistribution of [18F]-radiolabeled compound in the mouse brain after 15 minutes (average uptake in (%injected dose)/(% body weight); assay type: ADME, organism-based; details: in vivo, 0.25 h; in short: as §1
Mus musculus [11] = species: Mus musculus; assay: Biodistribution of [18F]-radiolabeled compound in the mouse blood after 5 minutes (average uptake in (%injected dose)/(% body weight); assay type: ADME, organism-based; details: in vivo; in short: as §1
Mus musculus [12] = species: Mus musculus; assay: Biodistribution of [18F]-radiolabeled compound in the mouse lung after 15 minutes (average uptake in (%injected dose)/(% body weight); assay type: ADME, organism-based; details: in vivo, 0.25 h; in short: as §1
Mus musculus [13] = species: Mus musculus; assay: Biodistribution of [18F]-radiolabeled compound in the mouse kidney after 5 minutes (average uptake in (%injected dose)/(% body weight); assay type: ADME, organism-based; details: in vivo; in short: as §1
Mus musculus [14] = species: Mus musculus; assay: Biodistribution of [18F]-radiolabeled compoundP in the mouse spleen after 15 minutes (average uptake in (%injected dose)/(% body weight); assay type: ADME, organism-based; details: in vivo, 0.25 h; in short: as §1
Mus musculus [15] = species: Mus musculus; assay: Biodistribution of [18F]-radiolabeled compound in the mouse liver after 5 minutes (average uptake in (%injected dose)/(% body weight); assay type: ADME, organism-based; details: in vivo; in short: as §1
Mus musculus [16] = species: Mus musculus; assay: Biodistribution of [18F]-radiolabeled compound in the mouse blood after 30 minutes (average uptake in (%injected dose)/(% body weight); assay type: ADME, organism-based; details: in vivo, 0.5 h; in short: as §1
Mus musculus [17] = species: Mus musculus; assay: Biodistribution of [18F]-radiolabeled compound in the mouse brain after 30 minutes (average uptake in (%injected dose)/(% body weight); assay type: ADME, organism-based; details: in vivo, 0.5 h; in short: as §1
Mus musculus [18] = species: Mus musculus; assay: Biodistribution of [18F]-radiolabeled compound in the mouse liver after 60 minutes (average uptake in (%injected dose)/(% body weight); assay type: ADME, organism-based; details: in vivo, 1 h; in short: as §1
Mus musculus [19] = species: Mus musculus; assay: Biodistribution of [18F]-radiolabeled compound in the mouse muscle after 90 minutes (average uptake in (%injected dose)/(% body weight); assay type: ADME, organism-based, Muscle tissue; details: in vivo, 1.5 h; in short: as §1
Mus musculus [20] = species: Mus musculus; assay: Biodistribution of [18F]-radiolabeled compound in the mouse kidney after 60 minutes (average uptake in (%injected dose)/(% body weight); assay type: ADME, organism-based; details: in vivo, 1 h; in short: as §1
Mus musculus [21] = species: Mus musculus; assay: Biodistribution of [18F]-radiolabeled compound in the mouse intestine after 90 minutes (average uptake in (%injected dose)/(% body weight); assay type: ADME, organism-based; details: in vivo, 1.5 h; in short: as §1
Mus musculus [22] = species: Mus musculus; assay: Biodistribution of [18F]-radiolabeled compound in the mouse heart after 15 minutes (average uptake in (%injected dose)/(% body weight); assay type: ADME, organism-based; details: in vivo, 0.25 h; in short: as §1
Mus musculus [23] = species: Mus musculus; assay: Biodistribution of [18F]-radiolabeled compound in the mouse intestine after 5 minutes (average uptake in (%injected dose)/(% body weight); assay type: ADME, organism-based; details: in vivo; in short: as §1
Mus musculus [24] = species: Mus musculus; assay: Biodistribution of [18F]-radiolabeled compound in the mouse liver after 90 minutes (average uptake in (%injected dose)/(% body weight); assay type: ADME, organism-based; details: in vivo, 1.5 h; in short: as §1
Mus musculus [25] = species: Mus musculus; assay: Biodistribution of [18F]-radiolabeled compound in the mouse heart after 90 minutes (average uptake in (%injected dose)/(% body weight); assay type: ADME, organism-based; details: in vivo, 1.5 h; in short: as §1

Compound: CN1CC=C(c2ccccc2CF)CC1
- Vmax (Rattus norvegicus): 609 nM hr-1 (mg of protein)-1
- Time (Mus musculus [1]): 0.66 min
- Time (Mus musculus [2]): 2.03 min
- Time (Mus musculus [3]): 0.95 min
- Time (Mus musculus [4]): 6.33 min
- Time (Mus musculus [5]): 1.6 min
- Time (Mus musculus [6]): 0.43 min
- Time (Mus musculus [7]): 0.61 min
- Time (Mus musculus [8]): 1.06 min
- Time (Mus musculus [9]): 2.54 min
- Time (Mus musculus [10]): 0.82 min
- Time (Mus musculus [11]): 0.67 min
- Time (Mus musculus [12]): 3.83 min
- Time (Mus musculus [13]): 4.04 min
- Time (Mus musculus [14]): 1.33 min
- Time (Mus musculus [15]): 2.3 min
- Time (Mus musculus [16]): 0.4 min
- Time (Mus musculus [17]): 0.68 min
- Time (Mus musculus [18]): 0.72 min
- Time (Mus musculus [19]): 0.24 min
- Time (Mus musculus [20]): 0.94 min
- Time (Mus musculus [21]): 2.32 min
- Time (Mus musculus [22]): 2.41 min
- Time (Mus musculus [23]): 1.36 min
- Time (Mus musculus [24]): 0.778 min
- Time (Mus musculus [25]): 1.84 min
